From ChEMBL document CHEMBL5712915, “The Role of the Histone Methyltransferase EZH2 in Liver Inflammation and Fibrosis in STAM NASH Mice” (Biology (Basel), 2020)
The source made the active and inactive calls. The calls are words filed in the database; no cut-off is given here.

What was measured:
Mus musculus [1] = experiment: Antiinflammatory activity against streptozotocin induced C57BL/6 mouse STAM model assessed as reduction of IFN-gamma expression administered at 10 mg/kg, po for 3 weeks; assay type: functional, organism-based
In short: (§1)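 STAM mice: male C57BL/6 pups given streptozotocin (200 μg per mouse) at day 2, high-fat diet from week 4, oral dosing at 10 mg/kg once daily from weeks 6–9. Liver total RNA reverse transcribed. qPCR run for 40 cycles of 95 °C 15 s, 55–60 °C 15 s, 72 °C 30 s. Comparative Ct method, normalized to GAPDH/18S, compared with control group.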

Mus musculus [2] = experiment: Antiinflammatory activity in streptozotocin induced C57BL/6 mouse STAM model assessed as reduction of ALT level administered at 10 mg/kg, po daily for 3 weeks; assay type: functional, organism-based
In short: (§2)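 Streptozotocin (200 μg per mouse) given to two-day-old male C57BL/6 pups, high-fat diet from four weeks. Oral dosing at 10 mg/kg once daily for three weeks, starting at six weeks of age. Under anesthesia 500 μl blood collected and serum separated for TNF-α, ALT and glucose. Means ± SE; one-way ANOVA with Newman–Keuls test.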

Mus musculus [3] = experiment: Antiinflammatory activity in streptozotocin induced C57BL/6 mouse STAM model assessed as reduction of TNF-alpha level administered at 10 mg/kg, po daily for 3 weeks; assay type: functional, organism-based; in short: as §2
[4] = Toxicity in streptozotocin induced C57BL/6 mouse STAM model assessed as change in kidney weight at 10 mg/kg, po daily for 3 weeks; assay type: organism-based; conditions: in vivo, 504 h
In short: (§3)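 In STAM mice (male C57BL/6, streptozotocin 200 μg per mouse at day 2, high-fat diet from week 4), oral dosing at 10 mg/kg once daily from six to nine weeks. Body weight recorded daily between 15:00 and 17:00. Liver, kidney and white adipose tissue weights expressed relative to body weight. Means ± SE; one-way ANOVA with Newman–Keuls test.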

[5] = Toxicity in streptozotocin induced C57BL/6 mouse STAM model assessed as change in liver weight at 10 mg/kg, po daily for 3 weeks; assay type: organism-based; conditions: in vivo, 504 h; in short: as §3
Mus musculus [6] = experiment: Anti-NASH activity in streptozotocin induced C57BL/6 mouse STAM model administered at 10 mg/kg, po daily for 3 weeks by hematoxylin and eosin staining analysis; assay type: functional, organism-based
In short: (§4)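 Male C57BL/6 pups given streptozotocin (200 μg per mouse) at two days old, high-fat diet from four weeks. Dosed orally once daily at 10 mg/kg from six to nine weeks of age. Liver fixed in 10% neutral buffered formalin and paraffin-embedded. 5-μm sections stained with H&E, or with Oil Red O for hepatic lipid.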

[7] = Toxicity in streptozotocin induced C57BL/6 mouse STAM model assessed as change in white adipose tissue weight at 10 mg/kg, po daily for 3 weeks; assay type: organism-based; conditions: in vivo, 504 h; in short: as §3
Mus musculus [8] = experiment: Anti-NASH activity in streptozotocin induced C57BL/6 mouse STAM model assessed as reduction of liver steatosis administered at 10 mg/kg, po daily for 3 weeks by oil red O staining analysis; assay type: functional, organism-based; in short: as §4
[9] = Toxicity in streptozotocin induced C57BL/6 mouse STAM model assessed as change in body weight at 10 mg/kg, po daily for 3 weeks; assay type: organism-based; conditions: in vivo, 504 h; in short: as §3
Mus musculus [10] = experiment: Antiinflammatory activity in streptozotocin induced C57BL/6 mouse STAM model assessed as reduction of glucose level administered at 10 mg/kg, po daily for 3 weeks; assay type: functional, organism-based; in short: as §2
Mus musculus [11] = experiment: Antiinflammatory activity against streptozotocin induced C57BL/6 mouse STAM model assessed as increase in Runx3 mRNA expression administered at 10 mg/kg, po for 3 weeks; assay type: functional, organism-based; in short: as §1
[12] = target: Histone-lysine N-methyltransferase EZH2 (Mus musculus) (UniProt Q61188); experiment: In vivo inhibition of EZH2 in streptozotocin induced C57BL/6 mouse STAM model assessed as reduction mRNA level administered at 10 mg/kg, po for 3 weeks; assay type: functional, organism-based; in short: as §1
Chain of Histone-lysine N-methyltransferase EZH2 (Mus musculus) (Q61188 whole entry): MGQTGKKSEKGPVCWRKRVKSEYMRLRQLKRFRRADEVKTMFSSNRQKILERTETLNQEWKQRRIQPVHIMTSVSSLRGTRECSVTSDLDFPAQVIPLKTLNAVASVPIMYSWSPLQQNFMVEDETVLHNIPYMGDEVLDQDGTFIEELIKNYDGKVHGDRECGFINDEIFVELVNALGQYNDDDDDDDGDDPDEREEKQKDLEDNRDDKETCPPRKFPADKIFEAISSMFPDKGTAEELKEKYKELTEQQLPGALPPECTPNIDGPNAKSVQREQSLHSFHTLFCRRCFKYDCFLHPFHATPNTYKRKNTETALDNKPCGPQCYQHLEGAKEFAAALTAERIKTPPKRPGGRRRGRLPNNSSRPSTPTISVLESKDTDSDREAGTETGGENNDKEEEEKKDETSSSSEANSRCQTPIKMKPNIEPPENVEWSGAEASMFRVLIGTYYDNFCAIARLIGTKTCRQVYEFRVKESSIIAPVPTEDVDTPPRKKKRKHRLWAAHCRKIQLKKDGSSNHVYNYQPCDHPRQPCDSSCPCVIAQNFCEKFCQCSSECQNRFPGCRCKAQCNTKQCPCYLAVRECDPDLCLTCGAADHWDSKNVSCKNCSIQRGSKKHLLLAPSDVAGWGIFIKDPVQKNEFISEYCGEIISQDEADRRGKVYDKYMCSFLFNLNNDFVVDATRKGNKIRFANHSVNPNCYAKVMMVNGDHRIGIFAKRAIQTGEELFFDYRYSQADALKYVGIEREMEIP

SMILES	Activity (Mus musculus [1])	Activity (Mus musculus [2])	Activity (Mus musculus [3])	Activity [4]	Activity [5]	Activity (Mus musculus [6])	Activity [7]	Activity (Mus musculus [8])	Activity [9]	Activity (Mus musculus [10])	Activity (Mus musculus [11])	inhibition [12]
CCN(c1cc(-c2ccc(CN3CCOCC3)cc2)cc(C(=O)NCc2c(C)cc(C)[nH]c2=O)c1C)C1CCOCC1 [TAZEMETOSTAT]	Active	inactive	inactive	Non-Toxic	Non-Toxic	Active	Non-Toxic	Active	Non-Toxic	inactive	Active	
CC[C@H]1[C@@H](O)[C@@H]2[C@H](CC[C@]3(C)[C@@H]([C@H](C)CCC(=O)O)CC[C@@H]23)[C@@]2(C)CC[C@@H](O)C[C@@H]12						Active		Active				
CCCc1cc(C)[nH]c(=O)c1CNC(=O)c1cc(-c2ccc(N3CCN(C(C)C)CC3)nc2)cc2c1cnn2C(C)C	Active	inactive	Active	Non-Toxic	Non-Toxic	Active	Non-Toxic	Active	Non-Toxic	inactive	Active	Active
